ChEMBL document CHEMBL1133085, “Synthesis, antibacterial, and cytotoxic evaluation of certain 7-substituted norfloxacin derivatives” (2000)
Values after ≈ are worked out from the molar mass of the structure shown.

Columns and labels:
Assay type in all cases: functional
Escherichia coli = experiment: In vitro antimicrobial activity against Escherichia coli was determined
Method in brief: (§1)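 Broth microdilution MIC in nutrient broth with 1-5 × 10⁵ CFU/mL inoculum. Compounds were dissolved in 100% DMSO and serially diluted in DMSO, starting at 300 µM final with at most 1% DMSO. Plates were incubated at 37 °C for 20-72 h. MIC was read by visual turbidity or microscopy. Vehicle and reference controls were included, and tests were run in duplicate.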

UO-31 = experiment: In vitro inhibitory activity for human renal cancer cell line UO-31 was determined.
Method in brief: (§2)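 NCI in vitro human tumour cell line panel screen. Growth inhibition is expressed as log GI₅₀ (M), the concentration reducing cell growth to 50% of controls. The mean is the average log GI₅₀ across all cell lines tested.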

[1] = In vitro antimicrobial activity against Mycobacterium ranae was determined
Method in brief: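 MIC determined in brain heart infusion broth containing 1-5 × 10⁵ CFU/mL. Compounds in DMSO were serially diluted, starting at 300 µM final with 1% DMSO maximum. Incubation was at 37 °C for 20-72 h, with visual turbidity or microscope read-out. Vehicle and reference controls were included, and assays were run in duplicate.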

Klebsiella pneumoniae = experiment: In vitro antimicrobial activity against Klebsiella pneumoniae was determined; method in brief: as §1
Pseudomonas aeruginosa = experiment: In vitro antimicrobial activity against Pseudomonas aeruginosa was determined; method in brief: as §1
Proteus vulgaris = experiment: In vitro antimicrobial activity against Proteus vulgaris was determined
Method in brief: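 MIC determined in Mueller-Hinton broth inoculated at 1-5 × 10⁵ CFU/mL. DMSO serial dilutions of compounds were used, with a top final concentration of 300 µM and DMSO at most 1%. Incubation was at 37 °C for 20-72 h. Growth was judged by turbidity or microscopy. Vehicle and reference controls were included, with duplicate assays.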

Staphylococcus aureus = experiment: In vitro antimicrobial activity against Staphylococcus aureus (methicillin-resistant) was determined
Method in brief: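 MRSA in Mueller-Hinton broth at 1-5 × 10⁵ CFU/mL. Compound serial dilutions in 100% DMSO were added 1:100, giving a maximal test concentration of 300 µM and at most 1% DMSO. Plates were held 20-72 h at 37 °C. MIC (µM) was taken from visual turbidity or microscopic growth. Vehicle and reference-agent controls; run in duplicate.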

CAKI-1 = experiment: In vitro inhibitory activity for human renal cancer cell line CAK-1 was determined.; method in brief: as §2
[2] = Mean value (average log GI50) over all cell lines tested; method in brief: as §2
Enterococcus faecalis = experiment: In vitro antimicrobial activity against Enterococcus faecalis (vancomycin-resistant) was determined
Method in brief: (§3)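 Broth dilution in tryptic soy broth with 7% calf serum against clinical isolates (vancomycin-resistant E. faecalis; erythromycin/ampicillin-resistant S. pneumoniae) at 1-5 × 10⁵ CFU/mL. DMSO serial dilutions were added 1:100, giving a top concentration of 300 µM and at most 1% DMSO. Incubated 20-72 h at 37 °C. MIC (µM) read by visual turbidity or microscopy. Vehicle and reference controls; duplicate.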

RXF 393 = experiment: In vitro inhibitory activity for human renal cancer cell line RXF-393 was determined.; method in brief: as §2
[3] = In vitro antimicrobial activity against […] (erythromycin and ampicillin-resistant) was determined; settings: Streptococcus pneumoniae; method in brief: as §3

## C=C1CC(CN2CCN(c3cc4c(cc3F)c(=O)c(C(=O)O)cn4CC)CC2)(c2ccccc2)OC1=O (configuration not stated)
Escherichia coli
  MIC: 98.9 µM (≈ 50 µg/mL)
UO-31
  GI50: 1580 nM
[1]
  MIC: > 200 µM
Klebsiella pneumoniae
  MIC: 12.4 µM (≈ 6.27 µg/mL)
Pseudomonas aeruginosa
  MIC: > 200 µM
Proteus vulgaris
  MIC: > 200 µM
Staphylococcus aureus
  MIC: 1.54 µM (≈ 0.779 µg/mL)
CAKI-1
  GI50: 1860 nM
[2]
  Mean: -5.47

## CCn1cc(C(=O)O)c(=O)c2cc(F)c(N3CCN(C/C(=N\O)c4ccc(Cl)cc4)CC3)cc21
Escherichia coli
  MIC: 6.16 µM (≈ 3 µg/mL)
Enterococcus faecalis
  MIC: > 200 µM
UO-31
  GI50: 28.8 nM
RXF 393
  GI50: 724 nM
[1]
  MIC: > 200 µM
Klebsiella pneumoniae
  MIC: 0.21 µM (≈ 0.102 µg/mL)
Pseudomonas aeruginosa
  MIC: > 200 µM
Proteus vulgaris
  MIC: 6.16 µM (≈ 3 µg/mL)
Staphylococcus aureus
  MIC: > 200 µM
CAKI-1
  GI50: 398 nM
[3]
  MIC: > 200 µM
[2]
  Mean: -5.03

## CCn1cc(C(=O)O)c(=O)c2cc(F)c(N3CCN(C/C(=N\O)c4ccc(OC)cc4)CC3)cc21
Escherichia coli
  MIC: 1.62 µM (≈ 0.782 µg/mL)
Enterococcus faecalis
  MIC: 3.23 µM (≈ 1.56 µg/mL)
UO-31
  GI50: 550 nM
[1]
  MIC: 104 µM (≈ 50.2 µg/mL)
Klebsiella pneumoniae
  MIC: 0.027 µM (≈ 0.013 µg/mL)
Pseudomonas aeruginosa
  MIC: 25.9 µM (≈ 12.5 µg/mL)
Proteus vulgaris
  MIC: 3.23 µM (≈ 1.56 µg/mL)
Staphylococcus aureus
  MIC: 0.41 µM (≈ 0.198 µg/mL)
CAKI-1
  GI50: 6920 nM
[3]
  MIC: 13 µM (≈ 6.27 µg/mL)
[2]
  Mean: -4.5

## CCn1cc(C(=O)O)c(=O)c2cc(F)c(N3CCN(C/C(C)=N/O)CC3)cc21
Escherichia coli
  MIC: 0.51 µM (≈ 0.199 µg/mL)
Enterococcus faecalis
  MIC: 30 µM (≈ 11.7 µg/mL)
UO-31
  GI50: 39800 nM
RXF 393
  GI50: > 100000 nM
[1]
  MIC: 32 µM (≈ 12.5 µg/mL)
Klebsiella pneumoniae
  MIC: 0.13 µM (≈ 0.0508 µg/mL)
Pseudomonas aeruginosa
  MIC: 16 µM (≈ 6.25 µg/mL)
Proteus vulgaris
  MIC: 2 µM (≈ 0.781 µg/mL)
Staphylococcus aureus
  MIC: 0.51 µM (≈ 0.199 µg/mL)
CAKI-1
  GI50: > 100000 nM
[3]
  MIC: 30 µM (≈ 11.7 µg/mL)
[2]
  Mean: >-4

## CCn1cc(C(=O)O)c(=O)c2cc(F)c(N3CCNCC3)cc21 [NORFLOXACIN]
Escherichia coli
  MIC: 0.63 µM (≈ 0.201 µg/mL)
Enterococcus faecalis
  MIC: 9.8 µM (≈ 3.13 µg/mL)
[1]
  MIC: 9.8 µM (≈ 3.13 µg/mL)
Klebsiella pneumoniae
  MIC: 0.041 µM (≈ 0.0131 µg/mL)
Pseudomonas aeruginosa
  MIC: 1.22 µM (≈ 0.39 µg/mL)
Proteus vulgaris
  MIC: 0.16 µM (≈ 0.0511 µg/mL)
Staphylococcus aureus
  MIC: 4.89 µM (≈ 1.56 µg/mL)
[3]
  MIC: 19.6 µM (≈ 6.26 µg/mL)

## CCn1cc(C(=O)O)c(=O)c2cc(F)c(N3CCN(CC(=O)c4ccc(OC)cc4)CC3)cc21
Escherichia coli
  MIC: 0.83 µM (≈ 0.388 µg/mL)
Enterococcus faecalis
  MIC: > 200 µM
[1]
  MIC: > 200 µM
Klebsiella pneumoniae
  MIC: 0.053 µM (≈ 0.0248 µg/mL)
Pseudomonas aeruginosa
  MIC: 13.4 µM (≈ 6.26 µg/mL)
Proteus vulgaris
  MIC: 0.83 µM (≈ 0.388 µg/mL)
Staphylococcus aureus
  MIC: 6.7 µM (≈ 3.13 µg/mL)
[3]
  MIC: > 200 µM

## C=C1CC(CN2CCN(c3cc4c(cc3F)c(=O)c(C(=O)O)cn4CC)CC2)(c2ccc(OC)cc2)OC1=O (configuration not stated)
UO-31
  GI50: 2750 nM
CAKI-1
  GI50: 5130 nM
[2]
  Mean: -5.19

## CCn1cc(C(=O)O)c(=O)c2cc(F)c(N3CCN(C/C(=N/O)c4ccc(F)cc4)CC3)cc21
Escherichia coli
  MIC: 6.38 µM (≈ 3 µg/mL)
Enterococcus faecalis
  MIC: > 200 µM
UO-31
  GI50: 132 nM
RXF 393
  GI50: 170 nM
[1]
  MIC: > 200 µM
Klebsiella pneumoniae
  MIC: 0.21 µM (≈ 0.0988 µg/mL)
Pseudomonas aeruginosa
  MIC: > 200 µM
Proteus vulgaris
  MIC: 6.38 µM (≈ 3 µg/mL)
Staphylococcus aureus
  MIC: 2.13 µM (≈ 1 µg/mL)
CAKI-1
  GI50: 1910 nM
[3]
  MIC: > 200 µM
[2]
  Mean: -4.67

## CCn1cc(C(=O)O)c(=O)c2cc(F)c(N3CCN(C/C(=N/O)c4ccccc4)CC3)cc21
Escherichia coli
  MIC: 0.86 µM (≈ 0.389 µg/mL)
Enterococcus faecalis
  MIC: > 200 µM
UO-31
  GI50: 309 nM
RXF 393
  GI50: 36300 nM
[1]
  MIC: 55.3 µM (≈ 25 µg/mL)
Klebsiella pneumoniae
  MIC: 0.22 µM (≈ 0.0995 µg/mL)
Pseudomonas aeruginosa
  MIC: 13.8 µM (≈ 6.24 µg/mL)
Proteus vulgaris
  MIC: 3.45 µM (≈ 1.56 µg/mL)
Staphylococcus aureus
  MIC: 0.44 µM (≈ 0.199 µg/mL)
CAKI-1
  GI50: 32400 nM
[3]
  MIC: > 200 µM
[2]
  Mean: -4.53
